Experimental data as given in ChEMBL document CHEMBL3046209, “Semisynthesis and quantitative structure-activity relationship (QSAR) study of novel aromatic esters of 4'-demethyl-4-deoxypodophyllotoxin as insecticidal agents” (2009).

Experiments:
Format in all cases: functional
Mythimna separata [1] = experiment: In vivo insecticidal activity against pre-third-instar larval stage of Mythimna separata (Oriental armyworm) in corn leaves assessed as corrected mortality rate at 1 mg/ml treated for 3 secs before larval infestation measured after 12 days by leaf-dipping method; conditions: 288 h
How it was run: (§1)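 Leaf-dip assay: fresh corn leaves dipped 3 s in 1 mg/mL compound in acetone, then air-dried; acetone-only leaves served as control. Groups of 10 pre-third-instar larvae per dish fed treated leaves, replaced when consumed. After 48 h all dishes switched to untreated fresh leaves until adult emergence. Held at 25 ± 2 °C, RH 65–80%, 12 h/12 h light/dark. Corrected mortality scored.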

Mythimna separata [2] = experiment: In vivo insecticidal activity against pre-third-instar larval stage of Mythimna separata (Oriental armyworm) in corn leaves assessed as corrected mortality rate at 1 mg/ml treated for 3 secs before larval infestation measured after 36 days by leaf-dipping method; conditions: 864 h; how it was run: as §1
Mythimna separata [3] = experiment: In vivo insecticidal activity against pre-third-instar larval stage of Mythimna separata (Oriental armyworm) in corn leaves assessed as corrected mortality rate at 1 mg/ml treated for 3 secs before larval infestation measured after 24 days by leaf-dipping method; conditions: 576 h; how it was run: as §1

| Structure (SMILES) | mortality at 1000 µg/mL (Mythimna separata [1]) [%] | mortality at 1000 µg/mL (Mythimna separata [2]) [%] | mortality at 1000 µg/mL (Mythimna separata [3]) [%] |
| --- | --- | --- | --- |
| COc1cc([C@@H]2c3cc4c(cc3C[C@H]3COC(=O)[C@@H]32)OCO4)cc(OC)c1OC(=O)Cc1cccc2ccccc12 | 7.1 | 37 | 17.8 |
| COc1cc([C@@H]2c3cc4c(cc3C[C@H]3COC(=O)[C@@H]32)OCO4)cc(OC)c1OC(=O)c1ccccc1Cl | 17.8 | 37 | 25 |
| COc1cc([C@@H]2c3cc4c(cc3C[C@H]3COC(=O)[C@@H]32)OCO4)cc(OC)c1OC(=O)CCCc1c[nH]c2ccccc12 | 10.7 | 40.7 | 14.2 |
| COc1cc([C@@H]2c3cc4c(cc3C[C@H]3COC(=O)[C@@H]32)OCO4)cc(OC)c1OC(=O)c1cc([N+](=O)[O-])cc([N+](=O)[O-])c1 | 14.2 | 22.2 | 25 |
| COc1cc([C@@H]2c3cc4c(cc3C[C@H]3COC(=O)[C@@H]32)OCO4)cc(OC)c1OC(=O)c1cccc(C)c1 | 17.8 | 40.7 | 25 |
| COc1cc([C@@H]2c3cc4c(cc3C[C@H]3COC(=O)[C@@H]32)OCO4)cc(OC)c1OC(=O)c1ccncc1 | 14.2 | 59.2 | 21.4 |
| COc1cc([C@@H]2c3cc4c(cc3C[C@H]3COC(=O)[C@@H]32)OCO4)cc(OC)c1OC(=O)c1ccc(C)cc1 | 7.1 | 33.3 | 17.8 |
| COc1cc([C@@H]2c3cc4c(cc3C[C@H]3COC(=O)[C@@H]32)OCO4)cc(OC)c1OC(=O)c1ccc([N+](=O)[O-])cc1 | 7.1 | 40.7 | 17.8 |
| COc1cc([C@@H]2c3cc4c(cc3C[C@H]3COC(=O)[C@@H]32)OCO4)cc(OC)c1OC(=O)c1ccccc1 | 28.5 | 48.1 | 42.8 |
| COc1cc([C@@H]2c3cc4c(cc3C[C@H]3COC(=O)[C@@H]32)OCO4)cc(OC)c1OC(=O)/C=C/c1ccccc1 | 10.7 | 48.1 | 17.8 |
| CC(=O)O[C@@H]1C[C@H](O)[C@@]23CO[C@@H](O)[C@]1(C)[C@@H]2C[C@@H](O)[C@]1(C)[C@@H]3C(=O)[C@H](OC(C)=O)[C@@]2(C)[C@H](c3ccoc3)C[C@H]3O[C@]321 [TOOSENDANIN] | 21.4 | 40.7 | 35.7 |
| COc1cc([C@@H]2c3cc4c(cc3C[C@H]3COC(=O)[C@@H]32)OCO4)cc(OC)c1OC(=O)c1ccc(Cl)cc1 | 0 | 29.6 | 14.2 |
| COc1cc([C@@H]2c3cc4c(cc3C[C@H]3COC(=O)[C@@H]32)OCO4)cc(OC)c1OC(=O)c1cccc([N+](=O)[O-])c1 | 3.5 | 51.8 | 14.2 |
| COc1ccc(C(=O)Oc2c(OC)cc([C@@H]3c4cc5c(cc4C[C@H]4COC(=O)[C@@H]43)OCO5)cc2OC)cc1 | 3.5 | 25.9 | 21.4 |
| COc1cc([C@@H]2c3cc4c(cc3C[C@H]3COC(=O)[C@@H]32)OCO4)cc(OC)c1OC(=O)c1cccnc1 | 3.5 | 62.9 | 10.7 |
| COc1cc([C@@H]2c3cc4c(cc3C[C@H]3COC(=O)[C@@H]32)OCO4)cc(OC)c1OC(=O)Cc1ccccc1 | 10.7 | 29.6 | 25 |
